Rows were chosen to be rich in hits. Some 3.7% of all compounds tested hit in one or more screens of this group.
hERG rescue – shields human hERG channel from block by proarrhythmic agents | CHO-hERG, FluxOR thallium flux, dofetilide IC70 present | activation (rescue from dofetilide block), less the hit threshold, % at 10 µM | Q12809 | actives 0.51% (n = 310,000);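 active = activation above the mean of controls blocked by dofetilide plus 5 SD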;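 note: thallium influx through hERG after potassium depolarization seen as dye fluorescence rise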
KCNQ1 inh – human KCNQ1 channel inhibition. CHO-K1 KCNQ1, FluxOR thallium flux fluorescence; hits give high values. AID 2642. B-score at 10 µM. actives 1.3% (n = 310,000). P51787;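 active = compounds whose thallium flux B-score, printed positive for inhibition, exceeds three library SD while starting fluorescence stays within three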;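 note: channel opened by potassium depolarization with thallium stimulus after 20 min compound exposure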
KCNK3 inh – human KCNK3 channel inhibition, primary screen; CHO-KCNK3 thallium flux, FluxOR fluorescence; hits give low values; B-score at 10 µM; actives 0.84% (n = 340,000); AID 602410;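 active = B-score under library mean minus 4 SD, starting fluorescence ratio at most library mean plus 5 SD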;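 note: more negative B-score means stronger inhibition of thallium flux through KCNK3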
KCNQ1 act – human KCNQ1 channel potentiation or activation; P51787; CHO-K1 KCNQ1, thallium flux FluxOR fluorescence; hits give high values; B-score at 10 µM; actives 0.35% (n = 310,000);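 active = fluorescence ratio B-score, a plate-corrected score, at least three library SD, with initial intensity B-score within 5 SD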
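Assay system: stable KCNQ1 CHO-K1 line; medium: assay buffer, equal DMSO in all wells; timing: 90 min dye loading and 20 min compound exposure, both at room temperature; technique: kinetic FluxOR thallium fluorescence, 10-s 1-Hz baseline, 110-s post-stimulus read; read-out basis: B score of baseline-normalized fluorescence ratio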
Kir21 block – inhibitors of mouse Kir2.1 inward-rectifier potassium channel; P35561; HEK293-Kir2.1, FluxOR thallium flux fluorescence; hits give low values; B-score at 10 µM; actives 0.85% (n = 310,000); AID 1672;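 active = fluorescence ratio B-score at or below minus 3 SD of library scores, with starting-brightness B-score within 2 SD, cut at about -4.2 in these data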;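 note: channel flux triggered by added potassium and thallium sulfate stimulus; B-score of peak minus minimum fluorescence over baseline after thallium stimulus; more negative B-score means stronger Kir2.1 block with less thallium influx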
KCNK9 inh – human KCNK9 channel inhibition | Q9NPC2 | HEK293 KCNK9, FluxOR thallium flux fluorescence; hits give low values | B-score at 10 µM | actives 1.2% (n = 310,000) | AID 488922;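 active = ratio B-score over 3 SD below the library mean, with starting fluorescence within 5 SD of its mean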;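 note: negative B-score means less thallium flux so channel inhibition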
Target sequence (Q9NPC2 whole entry, looked up): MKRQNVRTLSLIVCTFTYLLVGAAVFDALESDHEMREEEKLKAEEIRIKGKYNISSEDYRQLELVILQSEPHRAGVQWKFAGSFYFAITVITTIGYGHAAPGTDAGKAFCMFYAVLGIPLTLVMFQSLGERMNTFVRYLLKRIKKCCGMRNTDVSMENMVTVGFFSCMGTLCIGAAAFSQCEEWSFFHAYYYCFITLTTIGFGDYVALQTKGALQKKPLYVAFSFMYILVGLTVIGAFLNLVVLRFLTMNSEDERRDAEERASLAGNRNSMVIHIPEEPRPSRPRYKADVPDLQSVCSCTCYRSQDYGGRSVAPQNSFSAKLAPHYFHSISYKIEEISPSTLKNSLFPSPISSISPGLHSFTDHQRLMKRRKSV
A number is an active result; – = inactive; · = no result given.

SMILES	hERG rescue	KCNQ1 inh	KCNK3 inh	KCNQ1 act	Kir21 block	KCNK9 inh
CCc1ccc(CNCCc2ccc(F)cc2)cc1	–	–	–	–	–	–
CCCCc1ccc(NC2=NCCCS2)cc1	–	–	–	–	-4.9	–
COc1ccc(-c2nc3ccc(C(=O)N4CCC5(CC4)OCCO5)cc3nc2-c2ccc(OC)cc2)cc1	–	6	–	–	–	–
C=C(C)[C@@]12OC3(c4ccccc4)O[C@@H]1C1[C@@H]4O[C@]4(CO)[C@@H](O)[C@]4(O)C(=O)C(C)=C[C@H]4[C@@]1(O3)[C@H](C)[C@H]2OC(=O)/C=C/C=C/c1ccccc1 (some centres undefined)	–	–	–	–	–	–
Cc1ccccc1CCNCc1ccc(Br)cc1	–	–	–	–	-9.6	–
O=C1NC(=S)SC1=Cc1ccc(N(CCCl)CCCl)cc1	·	·	–	·	·	·
O=C1NC(=O)N(Cc2cccs2)C(=O)/C1=C/c1ccc(N2CCOCC2)cc1	–	–	–	–	–	–
Cn1c(O)c(N=Nc2cccc(S(=O)(=O)N3CCOCC3)c2)c(=O)n(C)c1=O	–	–	–	–	–	–
CCCCCn1c(=O)c(C(=O)Nc2cccc(C)c2)c(O)c2ccccc21	–	–	–	–	–	–
COc1ccc2[nH]c(C)c(CCNCc3cc(OC)c4c(c3)OCO4)c2c1	·	·	–	·	·	·
COc1ccc2c(c1)/C(=C/c1cnc[nH]1)C(=O)N2	–	–	–	8	–	–
COC(=O)C1=C(c2ccc(OC(F)(F)F)cc2)C[C@@H]2CC[C@H]1N2C(=O)N1CCOCC1	·	·	–	·	·	·
O=C1NC(=O)C(Nc2ccccc2)C(=O)N1	·	·	–	·	·	·
CC1=C(O)C(=O)C=C2C1=CC=C1C2(C)CCC2(C)C3CC(C)(C(=O)O)CCC3(C)CCC12C (centres undefined)	·	·	–	·	·	·
Nc1ccc(-c2ccc(N)cc2)cc1	·	·	–	·	·	·
O=[N+]([O-])c1ccc(N2CCCCCC2)c2nonc12	–	–	–	–	–	–
CCN(CC)C(=O)c1ccc(NC(=O)CCCSc2ccccc2)cc1	–	–	–	–	–	–
Cc1ccc(NP(=O)(Oc2ccccc2F)Oc2ccccc2F)cc1	–	6	–	–	–	–
O=[N+]([O-])c1ccc(N2CCCCCC2)c2ncccc12	–	–	–	–	–	-7.7
CCOC(=O)c1ccc(-[n+]2c(-c3ccccc3)cc(-c3ccccc3)cc2-c2ccccc2)cc1	–	12	–	–	-11	–
CCc1ccc(NP(=O)(Oc2ccccc2F)Oc2ccccc2F)cc1	–	–	–	–	–	-7.4
c1ccc(CC(NCc2ccco2)c2ccccc2)cc1 (centres undefined)	–	6	–	–	–	–
CCCCCn1c(=O)c(C(=O)Nc2cccc(C)n2)c(O)c2ccccc21	–	–	–	–	–	–
Nc1ccccc1Cl	·	·	–	·	·	·
CCCCn1c(=O)c(C(=O)Nc2ccc(C)cn2)c(O)c2ccccc21	–	–	–	–	–	-7.7
SMILES	hERG rescue	KCNQ1 inh	KCNK3 inh	KCNQ1 act	Kir21 block	KCNK9 inh
CC(C)CCNC(=O)c1cc(C(=O)c2cc(F)ccc2O)cn(CCC(C)C)c1=O	–	–	–	–	–	–
COC12CCC3(CC1C(C)(O)C(C)(C)C)[C@H]1Cc4ccc(O)c5c4[C@@]3(CCN1CC1CC1)C2O5 (some centres undefined)	·	·	–	·	·	·
O=[N+]([O-])c1cc(F)c(N2CCCC2)cc1Br	–	6	–	–	–	–
N#CC(C#N)=Cc1ccc(-c2ccccc2)o1	–	7	·	–	–	–
COc1ccc(O)c(CN2CCCC(C(=O)c3sccc3C)C2)c1 (centres undefined)	–	–	–	–	–	–
C/C=C(\C)C(=O)OC1C(C)=C2C(C1OC(=O)CCCCC)C(C)(OC(C)=O)CC(OC(=O)CCC)C1(O)C2OC(=O)C1(C)O (centres undefined)	–	–	·	14	–	–
CCOP(=S)(OCC)Oc1nc(Cl)c(Cl)cc1Cl	·	·	-9.1	·	·	·
CCCCCn1c(=O)c(C(=O)Nc2ccccn2)c(O)c2ccccc21	–	–	–	–	–	-7.4
O=C(Nc1ccccc1)c1c(O)c2c(n(Cc3ccco3)c1=O)CCCC2	–	–	–	–	–	–
CNC(=O)c1cccn(Cc2ccc(C(F)(F)F)cc2)c1=O	–	–	–	–	–	–
Cc1ncc2n1-c1ccc(Cl)cc1C(c1ccccc1F)=NC2	·	·	–	·	·	·
O=C1NC(=O)N(Cc2ccccc2Cl)C(=O)/C1=C/N1CCOCC1	8.0	–	–	–	–	–
O=c1[nH]c(=S)n(C2CC2)c(O)c1C=NCCN1CCOCC1	–	–	–	–	–	–
CN1CCN(c2cc(N3CCCC3)c([N+](=O)[O-])cc2F)CC1	–	–	–	9	–	–
O=c1c(C=NCCN2CCNCC2)c(O)n(C2CCCCC2)c(=O)n1C1CCCCC1	–	–	–	11	–	–
c1cc2c(cc1CCNC1C3CC4CC(C3)CC1C4)OCO2 (centres undefined)	–	6	–	–	-4.5	–
O=C(CSC1c2ccccc2-c2ccccc21)N/N=C/c1ccc(C(=O)O)cc1	–	–	–	–	–	–
Cc1ccc(-c2cc(-c3ccc(C)cc3)[n+](-c3ccc(C(=O)[O-])cc3)c(-c3ccc(C)cc3)c2)cc1	–	8	–	–	-8.2	–
CC1CN1P(=S)(c1ccccc1)N1CC1C (centres undefined)	·	·	–	·	·	·
O=c1c2cc(Br)ccc2[nH]c(=S)n1-c1ccccc1	37	–	–	–	–	–
Cc1cccc(CN2CCN(Cc3ccc(Cl)cc3)CC2)c1	–	–	–	–	-12	–
CC(C)C(=O)c1cn(Cc2ccc(C#N)cc2)c2ccccc12	–	–	–	–	–	-6.9
COC(=O)C1=C(c2ccc(S(C)(=O)=O)cc2)C[C@@H]2CC[C@H]1N2C(=O)NC1CCCCC1	5.8	–	–	–	–	–
O=C(CSC1c2ccccc2-c2ccccc21)N/N=C/c1ccccc1O	–	9	–	–	–	–
Oc1ccc2c3c1OC1c4oc5ccccc5c4C[C@@]4(O)[C@@H](C2)N(CC2CC2)CC[C@]314 (some centres undefined)	·	·	–	·	·	·
SMILES	hERG rescue	KCNQ1 inh	KCNK3 inh	KCNQ1 act	Kir21 block	KCNK9 inh
CCOC(=O)c1cccc(-[n+]2c(-c3ccccc3)cc(-c3ccccc3)cc2-c2ccccc2)c1	–	13	–	–	-11	–
COC(=O)C1=C(c2ccc(OC)c(OC)c2)C[C@@H]2CC[C@H]1N2C(=O)NCCCOC(C)C	·	·	–	·	·	·
CN[C@H]1C[C@H]2O[C@@](C)([C@H]1OC)n1c3ccccc3c3c4c(c5c6ccccc6n2c5c31)C(=O)NC4	–	–	·	18	–	–
Fc1ccc(CCNCc2ccc(Cl)c(Cl)c2)cc1	–	–	–	–	-6.2	–
Cc1c(NS(=O)(=O)c2ccccc2)ccc([N+](=O)[O-])c1Cl	·	·	–	·	·	·
COC(=O)C1=C(c2ccccc2OCc2ccccc2)C[C@@H]2CC[C@H]1N2C(=O)NCc1cccc(C(F)(F)F)c1	·	·	–	·	·	·
Fc1ccc(CN2CCN(c3ccc(Cl)cc3)CC2)cc1	–	–	–	–	–	–
Nc1ccc2nonc2c1[N+](=O)[O-]	–	11	–	–	–	–

Screening data as filed in PubChem BioAssay.
